# Measured values from publication PMC10937897 (Sexual Medicine, 2024).
# Counter-ions that a name gives are not always drawn. Like-named read-outs stand apart in the source and are kept apart here. Marks after values point to notes of the source that are not given here.
# Experiments:
# [1] = type: in vivo, human; conditions: for AUC0-24 / Cmax / T1/2 / Cmin,ss / Cmax,ss: geometric mean (CV%); for Tmax: median (range); for C24: mean (SD)
# Method in brief: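 Males took 30 or 60 mg oral test compound once daily for 5 days, fasted, 10 per group. Blood (5 mL) was drawn predose and 0.25–24 h postdose on days 1 and 5, and predose on days 3 and 4. Serum (3500 rpm, 10 min, 4 °C; stored –70 °C) was assayed for parent and M1, M5, M12 by LC-MS/MS MRM, linear 0.5–1000 ng/mL. Parameters came from noncompartmental analysis, reported as geometric mean (CV%), Tmax median (range), C24 mean (SD).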
# healthy Chinese males = assay: Safety and tolerability; type: in vivo, human
# Method in brief: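 Healthy Chinese males aged 22–45 y with BMI 19.0–24.0 kg/m2, 10 per group. They took 30 or 60 mg oral test compound tablets once daily for 5 days after an overnight fast, with standardized diets. Monitoring covered physical and ophthalmologic exams, vital signs, 12-lead ECG and labs (hematology, chemistry, coagulation, urinalysis), with a day-8 follow-up. The investigator graded AEs for severity and drug relationship, coded in MedDRA 20.0.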
# CYP3A4 = CYP3A4 (Homo sapiens, UniProt P08684); assay: Preliminary in vitro metabolism study, CYP3A4; type: in vitro ADME; conditions: preliminary previously unreported in vitro study
# Chain of CYP3A4 (P08684 whole entry): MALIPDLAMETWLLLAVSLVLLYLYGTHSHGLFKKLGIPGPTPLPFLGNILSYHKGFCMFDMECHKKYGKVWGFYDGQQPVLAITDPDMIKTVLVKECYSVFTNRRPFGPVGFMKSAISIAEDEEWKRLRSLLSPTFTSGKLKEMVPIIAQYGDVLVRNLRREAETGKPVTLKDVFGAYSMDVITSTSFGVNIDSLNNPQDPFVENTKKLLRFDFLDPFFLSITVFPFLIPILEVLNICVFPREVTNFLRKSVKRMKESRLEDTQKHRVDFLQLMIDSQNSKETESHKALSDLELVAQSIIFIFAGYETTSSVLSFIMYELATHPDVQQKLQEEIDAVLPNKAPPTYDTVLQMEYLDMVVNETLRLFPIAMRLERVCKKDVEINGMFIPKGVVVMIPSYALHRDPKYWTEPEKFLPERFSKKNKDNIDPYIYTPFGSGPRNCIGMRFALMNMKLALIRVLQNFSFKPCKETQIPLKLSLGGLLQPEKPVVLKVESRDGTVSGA
# CYP2C9 = CYP2C9 (Homo sapiens, UniProt P11712); assay: Preliminary in vitro metabolism study, CYP2C9; type: in vitro ADME; conditions: preliminary previously unreported in vitro study
# Chain of CYP2C9 (P11712 whole entry): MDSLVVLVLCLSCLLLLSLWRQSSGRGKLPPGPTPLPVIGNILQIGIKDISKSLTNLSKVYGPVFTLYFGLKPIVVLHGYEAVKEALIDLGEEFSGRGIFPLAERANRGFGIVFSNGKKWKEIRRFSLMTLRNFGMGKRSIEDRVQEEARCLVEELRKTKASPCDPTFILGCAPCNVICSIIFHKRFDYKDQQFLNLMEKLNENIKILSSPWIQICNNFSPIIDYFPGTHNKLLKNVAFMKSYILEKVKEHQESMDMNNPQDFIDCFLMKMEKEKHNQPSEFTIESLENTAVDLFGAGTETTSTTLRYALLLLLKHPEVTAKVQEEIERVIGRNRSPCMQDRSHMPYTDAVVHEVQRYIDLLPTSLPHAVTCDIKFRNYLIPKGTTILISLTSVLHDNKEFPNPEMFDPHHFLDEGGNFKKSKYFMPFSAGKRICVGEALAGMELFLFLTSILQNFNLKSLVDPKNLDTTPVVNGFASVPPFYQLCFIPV
# PDE3 = conditions: cited from earlier work
# PDE6 = conditions: cited from earlier work
# PDE9 = conditions: cited from earlier work
# PDE11 = conditions: cited from earlier work
# [2] = 30 mg oral once daily, day 1, serum, n=10
# [3] = 30 mg oral once daily, day 5, serum, n=9
# [4] = 60 mg oral once daily, day 1, serum, n=10
# [5] = 60 mg oral once daily, day 5, serum, n=10
# [6] = 30 mg once daily 5 days, n=10, probably or possibly related to the study drug
# [7] = 60 mg once daily 5 days, n=10, probably or possibly related to the study drug
# [8] = 5-day once-daily doses at 30 and 60 mg
smiles,measurement,setting,value
"CCCc1nn(C)c2c(=O)[nH]c(-c3cc(S(=O)(=O)N4C[C@@H](C)N[C@@H](C)C4)ccc3OCC)nc12 [Aildenafil, aildenafil citrate]",AUC0-24,[1]; [2],313.78 (45.3) h·ng/mL
same,Cmax,[1]; [2],81.03 (45.3) ng/mL
same,T1/2,[1]; [2],2.75 (21.2) h
same,Tmax,"[1]; 30 mg oral once daily, day 1, serum",1.00 (0.50-2.00) h
same,C24,"[1]; 30 mg oral once daily, day 5, serum concentration at 24 hours",0.92 (148.0)^b ng/mL
same,AUC0-24,[1]; [3],346.23 (51.8)^b h·ng/mL
same,"Cmin,ss",[1]; [3],1.05 (75.7)^b ng/mL
same,T1/2,[1]; [3],3.61 (38.1)^b h
same,"Cmax,ss","[1]; 30 mg oral once daily, day 5, serum, n=10",84.61 (55.9) ng/mL
same,Tmax,"[1]; 30 mg oral once daily, day 5, serum",0.75 (0.25-2.00) h
same,C24,"[1]; 60 mg oral once daily, day 1, serum concentration at 24 hours",1.71 (54.1) ng/mL
same,AUC0-24,[1]; [4],963.18 (44.8) h·ng/mL
same,Cmax,[1]; [4],199.10 (37.8) ng/mL
same,T1/2,[1]; [4],3.26 (19.7) h
same,Tmax,"[1]; 60 mg oral once daily, day 1, serum",1.00 (0.50-2.00) h
same,C24,"[1]; 60 mg oral once daily, day 5, serum concentration at 24 hours",3.85 (66.8) ng/mL
same,AUC0-24,[1]; [5],1683.67 (45.1) h·ng/mL
same,"Cmax,ss",[1]; [5],319.71 (23.8) ng/mL
same,"Cmin,ss",[1]; [5],3.61 (61.3) ng/mL
same,T1/2,[1]; [5],3.38 (24.2) h
same,Tmax,"[1]; 60 mg oral once daily, day 5, serum",0.88 (0.50-3.00) h
same,amount in the blood at 24 hours relative to Cmax,"[1]; after the first dose, 30 or 60 mg",less than 1/20
same,"Blood glucose: elevated: Cases, No.","healthy Chinese males; 30 mg once daily 5 days, n=10",0 No.
same,"Blood glucose: elevated: Participants, No. (%)","healthy Chinese males; 30 mg once daily 5 days, n=10",0 (0) No. (%)
same,"Fatigue: Cases, No.","healthy Chinese males; 30 mg once daily 5 days, n=10",0 No.
same,"Fatigue: Participants, No. (%)","healthy Chinese males; 30 mg once daily 5 days, n=10",0 (0) No. (%)
same,"Head discomfort: Cases, No.","healthy Chinese males; 30 mg once daily 5 days, n=10",0 No.
same,"Head discomfort: Participants, No. (%)","healthy Chinese males; 30 mg once daily 5 days, n=10",0 (0) No. (%)
same,"Lymphocyte count: decreased: Cases, No.","healthy Chinese males; 30 mg once daily 5 days, n=10",0 No.
same,"Lymphocyte count: decreased: Participants, No. (%)","healthy Chinese males; 30 mg once daily 5 days, n=10",0 (0) No. (%)
same,"Lymphocyte percentage: decreased: Cases, No.","healthy Chinese males; 30 mg once daily 5 days, n=10",0 No.
same,"Lymphocyte percentage: decreased: Participants, No. (%)","healthy Chinese males; 30 mg once daily 5 days, n=10",0 (0) No. (%)
same,"Myalgia: Cases, No.","healthy Chinese males; 30 mg once daily 5 days, n=10",0 No.
same,"Myalgia: Participants, No. (%)","healthy Chinese males; 30 mg once daily 5 days, n=10",0 (0) No. (%)
same,"Chest discomfort: Cases, No.",healthy Chinese males; [6],1^a No.
same,"Chest discomfort: Participants, No. (%)",healthy Chinese males; [6],1 (10.0)^a No. (%)
same,"Vomiting: Cases, No.",healthy Chinese males; [6],1^a No.
same,"Vomiting: Participants, No. (%)",healthy Chinese males; [6],1 (10.0)^a No. (%)
same,"Chest discomfort: Cases, No.","healthy Chinese males; 60 mg once daily 5 days, n=10",0 No.
same,"Chest discomfort: Participants, No. (%)","healthy Chinese males; 60 mg once daily 5 days, n=10",0 (0) No. (%)
same,"Influenza-like illness: Cases, No.","healthy Chinese males; 60 mg once daily 5 days, n=10",1 No.
same,"Influenza-like illness: Participants, No. (%)","healthy Chinese males; 60 mg once daily 5 days, n=10",1 (10.0) No. (%)
same,"Vomiting: Cases, No.","healthy Chinese males; 60 mg once daily 5 days, n=10",0 No.
same,"Vomiting: Participants, No. (%)","healthy Chinese males; 60 mg once daily 5 days, n=10",0 (0) No. (%)
same,"Blood glucose: elevated: Cases, No.",healthy Chinese males; [7],1^a No.
same,"Blood glucose: elevated: Participants, No. (%)",healthy Chinese males; [7],1 (10.0)^a No. (%)
same,"Fatigue: Cases, No.",healthy Chinese males; [7],2^a No.
same,"Head discomfort: Cases, No.",healthy Chinese males; [7],1^a No.
same,"Head discomfort: Participants, No. (%)",healthy Chinese males; [7],1 (10.0)^a No. (%)
same,"Lymphocyte count: decreased: Cases, No.",healthy Chinese males; [7],1^a No.
same,"Lymphocyte count: decreased: Participants, No. (%)",healthy Chinese males; [7],1 (10.0)^a No. (%)
same,"Lymphocyte percentage: decreased: Cases, No.",healthy Chinese males; [7],1^a No.
same,"Lymphocyte percentage: decreased: Participants, No. (%)",healthy Chinese males; [7],1 (10.0)^a No. (%)
same,fatalities or serious AEs,healthy Chinese males; [8],no fatalities or serious AEs
same,"impact on heart rate, blood pressure, or visual function",healthy Chinese males; [8],no clinically significant impact
same,severity of observed AEs,healthy Chinese males; [8],mild to moderate
same,instances of AEs assessed by the investigator to be linked to the study drug,"healthy Chinese males; both dose groups, 20 participants",26
same,creatine kinase compared with baseline,healthy Chinese males; day 4,failed to reveal any noteworthy deviations
same,involvement of CYP3A4 in the metabolism,CYP3A4,involvement
same,involvement of CYP2C9 in the metabolism,CYP2C9,involvement
same,inhibition ratio relative to similar products,PDE3,0.75
same,inhibition ratio relative to similar products,PDE6,0.30
same,inhibition ratio relative to similar products,PDE9,0.06
same,inhibition ratio relative to similar products,PDE11,0.49
